For one data set, the target named is Cytochrome P450 2C9 (Homo sapiens, UniProt P11712). Description: Inhibition of recombinant human CYP2C9 expressed in Escherichia coli using 7MFC as substrate by fluorescence assay. In kind it is ADME.
Data set [1] has as its target T1, Potassium voltage-gated channel subfamily KQT member 1 (Homo sapiens, UniProt P51787).
T1 sequence (P51787 whole entry): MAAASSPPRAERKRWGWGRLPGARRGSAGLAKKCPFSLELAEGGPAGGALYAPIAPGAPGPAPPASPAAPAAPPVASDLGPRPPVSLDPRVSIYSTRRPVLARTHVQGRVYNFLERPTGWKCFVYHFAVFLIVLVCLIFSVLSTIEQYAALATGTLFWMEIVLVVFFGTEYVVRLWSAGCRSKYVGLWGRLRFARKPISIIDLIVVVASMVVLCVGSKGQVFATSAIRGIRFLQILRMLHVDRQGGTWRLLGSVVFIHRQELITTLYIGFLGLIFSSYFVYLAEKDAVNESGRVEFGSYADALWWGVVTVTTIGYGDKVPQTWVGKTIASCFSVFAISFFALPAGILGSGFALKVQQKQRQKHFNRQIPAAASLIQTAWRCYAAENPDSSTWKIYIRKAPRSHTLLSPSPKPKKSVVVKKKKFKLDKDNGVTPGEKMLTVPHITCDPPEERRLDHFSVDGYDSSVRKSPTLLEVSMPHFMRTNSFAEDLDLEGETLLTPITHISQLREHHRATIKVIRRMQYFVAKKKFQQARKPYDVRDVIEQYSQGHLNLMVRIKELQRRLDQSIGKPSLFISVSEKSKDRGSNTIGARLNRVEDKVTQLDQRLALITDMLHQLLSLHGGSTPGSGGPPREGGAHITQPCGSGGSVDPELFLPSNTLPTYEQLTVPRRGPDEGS
Briefly: Inhibition of human Kv7.1 by Ion-work electrophysiology assay.

In data set [2] the target is Voltage-gated inwardly rectifying potassium channel KCNH2 (Homo sapiens, UniProt Q12809). Description: Inhibition of human ERG by Ion-work assay.
A short description of data set [3]: Cardiotoxicity in anesthetized Beagle dog assessed as effect on cardiac contractility administered for 2 days as 45 mins iv infusion followed by compound washout and subsequent adrenaline dosing for 2 days as 10 mins iv infusion. The class given is toxicity, organism-based, Canis lupus familiaris. The note with it: in vivo.
A short description of data set [4]: Protein binding in Sprague-Dawley rat plasma assessed as unbound fraction by equilibrium dialysis method. In kind it is ADME, cell-free. (In equilibrium dialysis only unbound substance equilibrates across the membrane.)
Data set [5] is described as follows: Octanol-phosphate buffer partition co-efficient, log D of the compound at pH 7.4 after 2 hrs by LC-MS/MS-based shake flask method. The class given is physicochemical. Summed up: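 Distribution between octanol and water at pH 7.4.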
Data set [6] can be described thus: Passive apparent permeability across apical to basolateral side in human Caco2 cells at pH 6.5. In kind it is ADME, cell-based. The conditions noted are these: Caco-2, pH 6.5. Summed up: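 Passive permeability across Caco-2 monolayers, measured in the A to B direction at pH 6.5.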
(Caco-2 cells form a polarised layer with tight junctions and transporters.)

Data set [7] addresses T2, A-type voltage-gated potassium channel KCND3 (Homo sapiens, UniProt Q9UK17).
T2 sequence (Q9UK17 whole entry): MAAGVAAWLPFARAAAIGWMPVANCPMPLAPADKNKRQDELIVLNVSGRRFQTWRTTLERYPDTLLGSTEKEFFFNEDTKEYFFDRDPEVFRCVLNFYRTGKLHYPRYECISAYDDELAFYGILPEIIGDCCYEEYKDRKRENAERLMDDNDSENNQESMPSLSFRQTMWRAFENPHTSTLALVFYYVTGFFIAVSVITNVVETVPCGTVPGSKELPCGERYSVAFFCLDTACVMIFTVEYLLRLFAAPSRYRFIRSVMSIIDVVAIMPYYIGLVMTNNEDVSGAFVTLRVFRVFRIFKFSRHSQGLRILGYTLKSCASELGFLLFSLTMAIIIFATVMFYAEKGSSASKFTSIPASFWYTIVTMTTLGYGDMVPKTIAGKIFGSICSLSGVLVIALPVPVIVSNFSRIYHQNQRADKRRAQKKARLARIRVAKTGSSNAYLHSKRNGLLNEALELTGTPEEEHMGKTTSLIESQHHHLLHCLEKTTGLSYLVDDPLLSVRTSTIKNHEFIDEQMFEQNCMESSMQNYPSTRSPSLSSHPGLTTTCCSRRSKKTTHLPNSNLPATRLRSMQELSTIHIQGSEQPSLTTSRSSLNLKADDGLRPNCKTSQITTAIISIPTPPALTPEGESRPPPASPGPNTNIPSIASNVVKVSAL
Description: Inhibition of human Kv4.3 by Ion-work electrophysiology assay.

Data set [8] addresses Sodium channel protein type 5 subunit alpha (Homo sapiens, UniProt Q14524). Briefly: Inhibition of human NaV1.5 by Ion-work electrophysiology assay.
For another data set, the target named is Cytochrome P450 2D6 (Homo sapiens, UniProt P10635). Description: Inhibition of recombinant human CYP2D6 expressed in Escherichia coli using MAMC as substrate by fluorescence assay. In kind it is ADME.
A short description of data set [9]: Mutagenicity in Salmonella typhimurium TA100 in absence of rat S9 fraction by Ames test. In kind it is toxicity. The note with it: salmonella enterica subsp. enterica serovar typhimurium. Summed up:
(§1)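 Ames bacterial mutagenicity test in S. typhimurium TA98 and TA100. Run with and without metabolic activation by rat S9 fraction.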
A general note: The Ames test detects mutagens through reverse mutation in bacteria.

A short description of data set [10]: Aqueous solubility of the compound in pH 7.4 phosphate buffer measured after 24 hrs by LC-MS/MS-based shake flask method. In kind it is physicochemical.
For a further data set, the target named is T3, Cytochrome P450 2C8 (Homo sapiens, UniProt P10632).
T3 sequence (P10632 whole entry): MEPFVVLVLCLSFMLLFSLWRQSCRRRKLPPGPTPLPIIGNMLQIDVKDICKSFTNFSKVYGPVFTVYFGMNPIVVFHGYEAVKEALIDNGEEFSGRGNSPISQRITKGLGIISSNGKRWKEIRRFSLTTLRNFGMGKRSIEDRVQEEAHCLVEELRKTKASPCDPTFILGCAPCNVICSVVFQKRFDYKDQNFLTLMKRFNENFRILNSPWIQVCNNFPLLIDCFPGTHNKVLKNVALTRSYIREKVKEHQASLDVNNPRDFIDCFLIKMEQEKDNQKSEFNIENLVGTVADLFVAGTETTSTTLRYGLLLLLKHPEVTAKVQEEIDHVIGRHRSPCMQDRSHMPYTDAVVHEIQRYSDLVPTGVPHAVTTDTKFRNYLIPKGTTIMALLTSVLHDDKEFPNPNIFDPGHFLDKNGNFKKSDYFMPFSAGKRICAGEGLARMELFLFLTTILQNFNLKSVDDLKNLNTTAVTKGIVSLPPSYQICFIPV
Description: Inhibition of recombinant human CYP2C8 expressed in Escherichia coli using luciferin-ME as substrate by fluorescence assay. In kind it is ADME.

The next data set deals with Cytochrome P450 3A4 (Homo sapiens, UniProt P08684). Description: Inhibition of recombinant human CYP3A4 expressed in Escherichia coli using BFC as substrate by fluorescence assay. In kind it is ADME.
Data set [11] in a line: Mutagenicity in Salmonella typhimurium TA100 in presence of rat S9 fraction by Ames test. The note with it: salmonella enterica subsp. enterica serovar typhimurium. The class given is toxicity, subcellular. Summed up:
as §1

Data set [12] deals with Potassium voltage-gated channel subfamily E member 1 (Homo sapiens, UniProt P15382). Description: Inhibition of human KCNE1 by Ion-work electrophysiology assay.
Data set [13] in a line: Mutagenicity in Salmonella typhimurium TA98 in presence of rat S9 fraction by Ames test. In kind it is toxicity, subcellular. The conditions noted are these: salmonella enterica subsp. enterica serovar typhimurium. Put shortly:
as §1

Molecules are shown by their SMILES. Values after ≈ are worked out from the molar mass of the structure shown. Some results are limits rather than exact numbers.

Chain of Voltage-gated inwardly rectifying potassium channel KCNH2 (Q12809 whole entry, the tested form may be a part): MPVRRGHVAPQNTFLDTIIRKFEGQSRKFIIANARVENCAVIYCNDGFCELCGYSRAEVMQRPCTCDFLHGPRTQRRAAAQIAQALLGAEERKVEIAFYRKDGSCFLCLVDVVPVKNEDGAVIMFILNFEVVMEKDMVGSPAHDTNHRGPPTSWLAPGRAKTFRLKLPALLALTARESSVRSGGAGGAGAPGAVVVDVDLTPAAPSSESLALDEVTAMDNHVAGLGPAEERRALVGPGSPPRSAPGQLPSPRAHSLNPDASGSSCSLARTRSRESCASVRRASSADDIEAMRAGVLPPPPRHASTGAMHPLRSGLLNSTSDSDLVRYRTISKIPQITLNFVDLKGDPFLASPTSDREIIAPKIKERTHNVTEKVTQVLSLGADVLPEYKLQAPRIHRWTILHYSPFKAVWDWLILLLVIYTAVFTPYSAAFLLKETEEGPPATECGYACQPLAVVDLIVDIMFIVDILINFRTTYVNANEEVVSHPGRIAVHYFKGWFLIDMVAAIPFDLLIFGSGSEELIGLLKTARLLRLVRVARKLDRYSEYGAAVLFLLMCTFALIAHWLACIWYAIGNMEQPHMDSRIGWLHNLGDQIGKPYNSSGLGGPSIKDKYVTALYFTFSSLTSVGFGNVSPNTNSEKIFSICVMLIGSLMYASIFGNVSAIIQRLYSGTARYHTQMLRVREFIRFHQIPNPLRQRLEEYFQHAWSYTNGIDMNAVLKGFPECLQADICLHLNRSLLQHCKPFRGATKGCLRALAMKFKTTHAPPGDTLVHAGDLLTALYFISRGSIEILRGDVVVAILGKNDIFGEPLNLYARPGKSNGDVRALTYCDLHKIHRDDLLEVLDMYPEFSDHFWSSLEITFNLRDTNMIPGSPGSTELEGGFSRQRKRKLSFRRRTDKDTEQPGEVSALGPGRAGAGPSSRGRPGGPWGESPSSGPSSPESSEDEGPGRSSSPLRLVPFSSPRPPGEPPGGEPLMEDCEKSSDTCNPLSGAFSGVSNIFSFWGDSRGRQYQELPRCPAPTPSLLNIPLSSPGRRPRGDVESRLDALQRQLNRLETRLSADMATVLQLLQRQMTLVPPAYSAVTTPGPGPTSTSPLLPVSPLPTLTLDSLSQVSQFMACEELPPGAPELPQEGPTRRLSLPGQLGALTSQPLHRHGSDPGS
Chain of Cytochrome P450 2C9 (P11712 whole entry): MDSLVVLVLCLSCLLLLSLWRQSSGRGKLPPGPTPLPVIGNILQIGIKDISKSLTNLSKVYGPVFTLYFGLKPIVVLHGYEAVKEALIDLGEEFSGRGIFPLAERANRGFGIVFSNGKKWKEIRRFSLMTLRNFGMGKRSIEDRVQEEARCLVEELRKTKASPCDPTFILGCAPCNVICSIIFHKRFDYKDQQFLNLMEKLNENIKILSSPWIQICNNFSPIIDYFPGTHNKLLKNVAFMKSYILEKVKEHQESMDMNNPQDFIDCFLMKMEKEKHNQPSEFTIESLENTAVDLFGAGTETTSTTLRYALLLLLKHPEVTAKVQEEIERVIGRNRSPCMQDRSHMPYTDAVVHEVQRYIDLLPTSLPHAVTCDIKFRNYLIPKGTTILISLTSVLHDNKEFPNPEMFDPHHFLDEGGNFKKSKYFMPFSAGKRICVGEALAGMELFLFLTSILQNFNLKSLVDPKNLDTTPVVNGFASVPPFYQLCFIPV
Chain of Cytochrome P450 2D6 (P10635 whole entry): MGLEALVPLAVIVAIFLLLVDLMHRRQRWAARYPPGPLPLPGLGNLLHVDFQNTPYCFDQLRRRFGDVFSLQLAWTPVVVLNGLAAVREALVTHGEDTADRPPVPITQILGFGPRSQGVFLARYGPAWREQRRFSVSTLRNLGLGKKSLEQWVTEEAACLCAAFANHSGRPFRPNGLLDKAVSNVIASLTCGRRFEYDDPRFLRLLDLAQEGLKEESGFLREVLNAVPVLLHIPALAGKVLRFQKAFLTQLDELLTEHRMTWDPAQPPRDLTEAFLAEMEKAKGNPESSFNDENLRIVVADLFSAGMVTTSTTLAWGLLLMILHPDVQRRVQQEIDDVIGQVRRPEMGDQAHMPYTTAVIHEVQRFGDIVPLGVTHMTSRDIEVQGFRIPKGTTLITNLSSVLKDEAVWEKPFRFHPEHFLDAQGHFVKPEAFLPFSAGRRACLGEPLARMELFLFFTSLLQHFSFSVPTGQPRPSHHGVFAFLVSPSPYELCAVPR
Chain of Sodium channel protein type 5 subunit alpha (Q14524 whole entry): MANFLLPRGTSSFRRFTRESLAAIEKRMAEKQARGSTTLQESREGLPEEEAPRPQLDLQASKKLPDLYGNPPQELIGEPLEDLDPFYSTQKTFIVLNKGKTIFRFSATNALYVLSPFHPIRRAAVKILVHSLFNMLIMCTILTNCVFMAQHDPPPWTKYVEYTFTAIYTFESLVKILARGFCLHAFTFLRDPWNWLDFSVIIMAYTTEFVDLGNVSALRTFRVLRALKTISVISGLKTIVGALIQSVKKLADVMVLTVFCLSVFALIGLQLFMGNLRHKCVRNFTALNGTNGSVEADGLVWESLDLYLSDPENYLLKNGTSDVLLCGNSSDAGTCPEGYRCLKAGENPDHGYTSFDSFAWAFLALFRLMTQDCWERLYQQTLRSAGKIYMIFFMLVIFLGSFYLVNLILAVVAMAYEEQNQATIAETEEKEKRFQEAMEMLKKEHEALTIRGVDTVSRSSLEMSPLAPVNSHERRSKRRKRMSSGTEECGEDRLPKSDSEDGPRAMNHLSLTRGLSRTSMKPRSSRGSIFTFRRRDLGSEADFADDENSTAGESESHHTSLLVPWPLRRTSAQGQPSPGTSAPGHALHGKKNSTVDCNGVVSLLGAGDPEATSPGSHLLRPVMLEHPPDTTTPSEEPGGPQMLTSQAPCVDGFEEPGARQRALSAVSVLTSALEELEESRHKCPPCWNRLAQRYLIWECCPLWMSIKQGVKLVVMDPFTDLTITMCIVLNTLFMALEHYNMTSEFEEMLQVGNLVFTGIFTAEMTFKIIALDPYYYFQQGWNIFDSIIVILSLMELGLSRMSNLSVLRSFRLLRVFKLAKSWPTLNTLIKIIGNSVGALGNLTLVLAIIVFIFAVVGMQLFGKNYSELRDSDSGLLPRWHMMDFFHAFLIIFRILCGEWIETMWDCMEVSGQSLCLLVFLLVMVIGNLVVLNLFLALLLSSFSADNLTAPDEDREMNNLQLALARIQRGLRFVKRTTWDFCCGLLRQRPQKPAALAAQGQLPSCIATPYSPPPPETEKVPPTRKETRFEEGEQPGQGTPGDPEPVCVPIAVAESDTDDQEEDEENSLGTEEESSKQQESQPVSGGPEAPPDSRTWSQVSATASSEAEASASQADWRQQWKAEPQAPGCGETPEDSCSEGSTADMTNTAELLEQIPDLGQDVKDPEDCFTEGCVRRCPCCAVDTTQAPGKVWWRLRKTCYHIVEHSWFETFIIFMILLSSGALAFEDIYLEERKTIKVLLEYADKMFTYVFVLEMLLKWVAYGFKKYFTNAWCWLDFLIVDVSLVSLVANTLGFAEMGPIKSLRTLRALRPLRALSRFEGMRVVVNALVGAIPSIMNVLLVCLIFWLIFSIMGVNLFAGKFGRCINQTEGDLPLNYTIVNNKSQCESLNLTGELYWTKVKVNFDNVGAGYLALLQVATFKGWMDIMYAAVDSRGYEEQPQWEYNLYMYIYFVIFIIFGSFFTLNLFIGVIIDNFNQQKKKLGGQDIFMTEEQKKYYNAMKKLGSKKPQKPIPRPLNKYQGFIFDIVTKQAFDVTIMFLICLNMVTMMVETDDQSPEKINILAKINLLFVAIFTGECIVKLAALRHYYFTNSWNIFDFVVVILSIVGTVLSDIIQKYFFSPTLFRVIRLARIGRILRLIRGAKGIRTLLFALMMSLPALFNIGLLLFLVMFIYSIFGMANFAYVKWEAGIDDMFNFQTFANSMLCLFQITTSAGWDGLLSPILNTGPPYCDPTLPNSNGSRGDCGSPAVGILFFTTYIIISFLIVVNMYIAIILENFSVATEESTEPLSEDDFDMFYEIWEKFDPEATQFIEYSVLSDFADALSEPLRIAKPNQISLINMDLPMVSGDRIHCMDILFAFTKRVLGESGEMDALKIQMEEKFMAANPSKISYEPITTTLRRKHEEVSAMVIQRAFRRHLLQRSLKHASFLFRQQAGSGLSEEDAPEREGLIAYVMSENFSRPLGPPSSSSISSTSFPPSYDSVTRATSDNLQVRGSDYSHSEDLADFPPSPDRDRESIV
Chain of Cytochrome P450 3A4 (P08684 whole entry): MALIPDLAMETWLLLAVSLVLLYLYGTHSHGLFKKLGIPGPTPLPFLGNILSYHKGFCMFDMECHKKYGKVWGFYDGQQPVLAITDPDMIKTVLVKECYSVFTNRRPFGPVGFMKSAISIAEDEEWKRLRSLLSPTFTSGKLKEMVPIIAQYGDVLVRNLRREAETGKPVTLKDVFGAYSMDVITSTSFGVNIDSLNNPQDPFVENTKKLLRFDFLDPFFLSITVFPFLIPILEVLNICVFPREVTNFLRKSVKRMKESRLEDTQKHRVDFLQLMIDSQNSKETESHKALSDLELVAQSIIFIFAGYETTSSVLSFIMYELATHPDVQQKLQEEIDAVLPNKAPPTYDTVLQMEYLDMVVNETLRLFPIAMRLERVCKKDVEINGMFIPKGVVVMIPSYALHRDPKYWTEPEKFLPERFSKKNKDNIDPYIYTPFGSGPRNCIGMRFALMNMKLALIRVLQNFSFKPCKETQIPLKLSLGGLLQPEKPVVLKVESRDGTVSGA

By IC50 is commonly meant the point on the concentration scale where inhibition reaches its midpoint. As usually defined, the fraction unbound is the share of the substance not bound to proteins or other matrix. By logD is commonly meant lipophilicity at a set pH, counting ionised and neutral species. A higher logD goes with higher lipophilicity. Usually Papp A→B stands for how fast a substance crosses the layer from the apical side. Usually solubility (thermodynamic) stands for solubility found after equilibrating the solid with the medium. As to `Cc1cc(-c2ccc(C(=O)[C@@H]3CCCC[C@H]3C(=O)Nc3cnn(C)c3S(N)(=O)=O)cc2)[nH]n1`, the IC50 at Cytochrome P450 2C9 was greater than 20 µM; in data set [1], greater than 33 µM; in data set [2], greater than 33 µM; in [7] it was greater than 33 µM; in data set [8], greater than 33 µM; on Cytochrome P450 2D6, greater than 20 µM. Moreover, the IC50 at Cytochrome P450 2C8 is greater than 20 µM; on Cytochrome P450 3A4, greater than 20 µM; in data set [12] it was greater than 33 µM. Further, the Activity entry in data set [3], in data set [9], in data set [11] and in [13] was “Non-Toxic” in each case. Besides, in [4], the fraction unbound is 0.014. Further, in data set [5], the logD at 2 h was 3.4. In addition, in data set [6], the Papp A→B amounted to 9 ×10⁻⁶ cm/s. Moreover, in data set [10], the thermodynamic solubility at 24 h is 79.7 µM (≈ 37.5 µg/mL).
`Cc1cc(-c2ccc(C(=O)[C@@H]3CCCC[C@H]3C(=O)Nc3cnn4c3C(=O)NCC4)cc2)[nH]n1`: the IC50 was greater than 20 µM at Cytochrome P450 2C9; greater than 33 µM in data set [1]; greater than 33 µM in data set [2]; greater than 33 µM in [7]; greater than 33 µM in [8]; greater than 20 µM at Cytochrome P450 2D6. Moreover, the results for the IC50 (on Cytochrome P450 2C8; at Cytochrome P450 3A4; in data set [12]) were greater than 20 µM, greater than 20 µM and greater than 33 µM, respectively. Moreover, the Activity entry in [3], in data set [9], in [11] and in data set [13] was “Non-Toxic” throughout. Moreover, the fraction unbound in data set [4] came to 0.024. For the same compound, the logD at 2 h in [5] turned out to be 2.9. Further, the Papp A→B in [6] stood at 3.7 ×10⁻⁶ cm/s. This compound gave a solubility (thermodynamic) at 24 h in data set [10] of 104 µM (≈ 46.4 µg/mL).
Take `Cc1cc(-c2ccc(C(=O)[C@@H]3CCCC[C@H]3C(=O)Nc3cnn(C)c3C(=O)NOC(C)(C)C)cc2)[nH]n1`: the IC50 at Cytochrome P450 2C9 was greater than 20 µM; in data set [1], greater than 33 µM; in data set [2] it was greater than 33 µM; in data set [7], greater than 33 µM; in [8] it was greater than 33 µM; on Cytochrome P450 2D6, greater than 20 µM. Also, the IC50 on Cytochrome P450 2C8 is greater than 20 µM; at Cytochrome P450 3A4, greater than 20 µM; in data set [12] it was greater than 33 µM. Also, the Activity entry in [3] is “Toxic”; in data set [9], “Non-Toxic”; in data set [11], “Non-Toxic”; in data set [13], “Non-Toxic”. Moreover, the fraction unbound in data set [4] is less than 0.0004. This compound also showed a logD at 2 h in [5] of 3.3. In data set [6], the Papp A→B came to 14.7 ×10⁻⁶ cm/s. This compound also showed a solubility (thermodynamic) at 24 h in [10] of 208 µM (≈ 105 µg/mL).

Values taken from ChEMBL document CHEMBL4393654, “Discovery and Early Clinical Development of an Inhibitor of 5-Lipoxygenase Activating Protein (AZD5718) for Treatment of Coronary Artery Disease” (J Med Chem, 2019).
